Test results as given in PMC2928052 (Journal of medicinal chemistry, 2010).
Entries after “also recorded” stand apart in the source; their conditions may differ.

What was measured:
[1] = target: HIV-1 FSS RNA (upper stem-loop of the HIV-1 frameshift-stimulating RNA); assay: Fluorescence titration of compound into 5′-Cy3-labeled RNA; assay type: binding, HIV-1 (group M subtype D); conditions: Table 2, average ± standard deviation of 3 replicate titrations
[2] = target: unrelated RNA hairpin (entry 11); assay: Fluorescence titration, Table 1 entry 11; assay type: binding
Summary of the method: (§1)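 5′-Cy3-labelled oligonucleotide (400 or 500 nM) in 1X PBS pH 7.2 was heated to 65 °C for 4 min, MgCl2 was added, and the sample was cooled slowly to RT. Test compound was titrated in (100 nM–10 μM), with ≥10 min equilibration per addition. Excitation was 550 nm and emission was read at 564.1 nm. Dilution-corrected ΔFU was fit to a 1-site ligand-depletion model, with ≥2 titrations.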

[3] = test system: HIV-1 FSS with single mutation in the loop region (entry 7); assay: Fluorescence titration, Table 1 entry 7; assay type: binding; conditions: entry 7, single mutation in the loop region
[4] = test system: biotinylated HIV-1 FSS RNA; assay: SPR binding kinetics, RNA immobilized on streptavidin-coated CM5 chip; conditions: 1X PBS, 5 mM MgCl2, 0.005 % Tween-20, 1:1 global fit to six sensorgrams
[5] = target: unrelated RNA hairpin (entry 10); conditions: Table 1 entry 10; compound immobilized on chip; previously reported; cited from earlier work
[6] = target: unrelated RNA hairpin (entry 10); assay: Fluorescence titration, Table 1 entry 10; assay type: binding
Summary of the method: as §1

[7] = target: DNA homolog of the HIV-1 FSS (entry 9); assay: Fluorescence titration, Table 1 entry 9; assay type: binding
Summary of the method: as §1

[8] = test system: HIV-1 FSS with multiple mutations in the loop region (entry 8); assay: Fluorescence titration, Table 1 entry 8; assay type: binding; conditions: entry 8, multiple mutations in the loop region

| Compound | KD [1] | Binding constant (KD), Solution [2] | reduction in the binding relative to HIV-1 FSS [3] | Association rate (kon) [4] | Dissociation rate (koff) [4] | Binding constant (KD), SPR [5] | Binding constant (KD), Solution [6] | Binding constant (KD), Solution [7] | reduction in the binding relative to HIV-1 FSS [8] |
| --- | --- | --- | --- | --- | --- | --- | --- | --- | --- |
| (Cys-Pro-Phe)2 (disulfide) [Compound 5] | completely ablated binding; also recorded: No Binding |  |  |  |  |  |  |  |  |
| (Cys-Pro-Phe)2 (disulfide) [Compound 1] |  | No saturable binding | 2 fold | 1790 M⁻¹ s⁻¹ | 0.0141 s⁻¹ | No binding | No saturable binding | No saturable binding | 4 fold |
| NC[C@@H]1O[C@H](O[C@H]2[C@@H](O)[C@H](O[C@@H]3[C@@H](O)[C@H](N)C[C@H](N)[C@H]3O[C@H]3O[C@H](CN)[C@@H](O)[C@H](O)[C@H]3N)O[C@@H]2CO)[C@H](N)[C@@H](O)[C@@H]1O [Neomycin, neomycin, reference compound] |  |  |  | too rapid to determine accurately | too rapid to determine accurately |  |  |  |  |
